Source: PubChem (several laboratories)
Hits are enriched below; roughly 4.9% of the tested compounds scored in any of these assays.
STAT3 activator: STAT3 signaling activation; U3A cells, IL-6 STAT3-luciferase reporter, luminescence; 100% = signal with IL-6 EC80 alone; activation (% of control), % at 5.6 µM; 190,000 tested, 0.91% active; AID 871;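 active = activation above the screen-wide mean of compound activation plus 3 SD, cut at about 130% in these data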;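 also: 0% = background luminescence of wells with medium and substrate only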
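Test system: Human STAT1-deficient U3A cells with stable STAT3-luciferase reporter | Also added: Interleukin-6, 33 ng/mL | Timing: Compound pre-incubation 1 h before IL-6, then 6 h stimulation at 37 °C | Technique: Luciferase reporter luminescence | Read-out: Percent of IL-6-only median luminescence | Benchmarks: IL-6-only wells as 100% reference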
STAT1 act: increases IFN-gamma driven STAT1 reporter signal; 200,000 tested, 2.6% active; NIH 3T3 STAT1-luciferase reporter, luminescence; 100% = IFN-gamma alone, no compound; activation (% of control), % at 5.5 µM; AID 932;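 active = activation above the screen-wide mean activation plus 3 SD, cut at about 130% in these data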;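 also: raw ratio to IFN-gamma control signal so 100% means no change and 0% no light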
NF-kB expr up: NF-kB expression increase, human neuronal cells | AID 1239 | NF-kB reporter expression; stronger effect = higher value | 190,000 tested, 1.6% active | fold change at 12.5 µM; in the data active = fold change above about 3.3
APP 5'UTR act: APP 5'UTR luciferase reporter activation | activation, % at 2 µM | 190,000 tested, 1% active | SH-SY5Y APP 5'UTR luciferase reporter, luminescence; zero percent = DMSO vehicle wells | AID 1276;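 active = activation above a set limit, based on mean plus 3 SD of controls, cut at about 140% in these data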
STAT3 inh: inhibitors of IL-6 induced STAT3 signaling. U3A cells, IL-6 STAT3-luciferase reporter, luminescence; host cell line lacks STAT1. inhibition, % at 5.5 µM. 190,000 tested, 0.89% active;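 active = inhibition above the mean inhibition across all screened compounds plus 3 SD, cut at about 44% in these data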;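 also: 0% = DMSO only wells and 100% = 100 µM nifuroxazide control wells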
STAT1 inh: reduces IFN-gamma driven STAT1 reporter signal. NIH 3T3 STAT1-luciferase reporter, luminescence. inhibition, % at 5.5 µM. 200,000 tested, 0.35% active. AID 920;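 active = inhibition above a set limit, the mean inhibition across all tested compounds plus 3 SD, cut at about 34% in these data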;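 also: 0% = IFN-gamma with DMSO and 100% = IFN-gamma with 300 µM nifuroxazide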
The depositor's hits bear a star.

SMILES | STAT3 activator | STAT1 act | NF-kB expr up | APP 5'UTR act | STAT3 inh | STAT1 inh
N#C/C(=C\c1ccc(OCc2ccccc2)cc1)C(N)=O | 107 | 130* | 1.9 | 58 | -3 | -30
O=C(Nc1cccc(F)c1)c1ccco1 | 88 | 107 | 1.3 | 33 | 16 | -10
COc1ccc(C2=NN(C(N)=S)C(c3ccccc3)C2)cc1 (stereo not drawn) | 100 | 117 | 1.5 | 26 | 5 | -21
CSc1ncc(-c2ccccc2)cn1 | 94 | 121 | 1.4 | 0 | 8 | -21
COC(=O)c1sccc1NC(=O)Cc1ccc(Br)cc1 | 95 | 100 | 1.1 | -2 | 6 | 0
Cc1cc(C)n(-c2nc3ccccc3c(=O)n2OCC(=O)OCc2ccccc2)n1 | 99 | 104 | 0.93 | -51 | 10 | -5
CCN1/C(=C\C=C(C(C)=O)C(C)=O)Sc2ccccc21 | 78 | 95 | 0.91 | -8 | 28 | 4
CCOC(=O)c1ccc(N/C=C/C(=O)c2ccco2)cc1 | 67 | 121 | 5.2* | 126 | 43 | -22
CN(C#N)c1nc(Cl)nc(Nc2cccc(Cl)c2)n1 | 104 | 90 | 1.3 | 6 | -4 | 11
O=C(c1ccco1)n1nc(-c2ccc(Cl)cc2)nc1NCc1ccco1 | 84 | 96 | 1.3 | -7 | 19 | 4
c1ccc(Sc2ncnc3c2oc2ccccc23)cc1 | 104 | 144* | 2.5 | 60 | 0 | -49
Cc1cc(NC(=O)c2ccccc2[N+](=O)[O-])ccc1Br | 94 | 138* | 2.2 | 47 | 10 | -44
CCC(=O)Nc1nnc(SCc2ccccc2F)s1 | 104 | 115 | 1.6 | 23 | -1 | -18
Cc1cccc(NC(=S)N/N=C/c2c[nH]c3ccccc23)c1 | 104 | 132* | 1.9 | -87 | -7 | -36
Cc1cccc(NC(=O)CC2SC(=O)N(c3ccccc3)C2=O)c1 (stereo not drawn) | 100 | 103 | 1 | -26 | 1 | -3
COc1ccc(C(=O)Nn2c(SCC(=O)NCC3CCCO3)nc3ccccc3c2=O)cc1 (stereo not drawn) | 34 | 57 | 0.81 | 57 | 77* | 47*
Clc1ccc(-c2nc(C3CCCCC3)no2)cc1 | 99 | 132* | 1.9 | 108 | 12 | -36
O=C1NCCCC2c3cc(O)c4ccccc4c3OC12N1CCCCC1 (stereo not drawn) | 47 | 106 | 0.56 | -11 | 63* | -6
COc1ccc(NC(=O)c2ccc(-c3ccc([N+](=O)[O-])cc3)o2)cc1 | 98 | 108 | 1.1 | 19 | 4 | -8
CCn1c2ccccc2c2cc(NC(=O)c3cc(OC)cc(OC)c3)ccc21 | 128 | 97 | 4* | -95 | -33 | 3
Cc1cc(C)n(-c2ccc(C(=O)N3CCC(CO)(Cc4ccccc4)CC3)cc2)n1 | 92 | 88 | 1.3 | 7 | 11 | 11
COc1ccc(-c2csc(-c3cccnc3)n2)cc1C | 108 | 150* | 2.8 | 73 | -7 | -56
O=C(N/N=C/c1ccc(F)cc1)c1ccccc1 | 97 | 129* | 2.6 | 66 | 5 | -32
CCCCCOC(=O)Nc1nnc(CCC)s1 | 101 | 106 | 1.2 | -6 | 2 | -7
O=C(Nc1ccc2c(c1)oc1ccccc12)N1CCOCC1 | 108 | 140* | 3.8* | 74 | -6 | -44
SMILES | STAT3 activator | STAT1 act | NF-kB expr up | APP 5'UTR act | STAT3 inh | STAT1 inh
C(=N\Nc1ncnc2ccccc12)/c1ccccc1 | 82 | 132* | 6* | 63 | 28 | -33
Cc1nc2ccccc2n1CC(=O)OCC(=O)NCc1ccccc1 | 101 | 97 | 1.1 | 12 | 4 | 2
O=C(O)Cc1sc(-c2cccnc2)nc1-c1ccc(Br)cc1 | 99 | 93 | 1.1 | 14 | 2 | 6
O=C(Nc1ccc(Br)cc1)c1cccc(N2C(=O)C3C4CCC(C4)C3C2=O)c1 (stereo not drawn) | 95 | 92 | 0.83 | -26 | 9 | 9
Cc1cc2ncc(-c3ccc(Cl)cc3)c(N)n2n1 | 113 | 129* | 1.2 | 45 | -10 | -32
COc1ccc(C2Nc3ccccc3C(=O)N2c2ccc(C)cc2)cc1COc1ccccn1 (stereo not drawn) | 113 | 131* | 2 | 120 | -13 | -35
O=C(NC(=S)Nc1ccc2c(c1)OCO2)c1ccc(Cl)cc1 | 110 | 130* | 2.5 | 165* | -10 | -34
CCc1nc2sc3c(O)cc(=O)[nH]c3c2cc1C | 98 | 104 | 1.3 | 2 | 7 | -7
O=c1c2ccccc2nnn1COc1cccc(Cl)c1 | 97 | 131* | 1.4 | 18 | 10 | -35
Nc1nc(CSc2n[nH]c(-c3ccccc3)n2)nc(Nc2ccccc2)n1 | 78 | 96 | 0.62 | 6 | 32 | 5
Cc1ccsc1/C=N/NC(=O)c1ccc(-n2cccc2)cc1 | 92 | 129* | 1.7 | 28 | 13 | -33
CC(C)c1ccc(Nc2ncccc2C(=O)O)cc1 | 94 | 143* | 1.2 | 140* | 11 | -48
Cc1nc2c(-c3ccccc3)c[nH]n2c(=O)c1Cc1ccccc1 | 107 | 142* | 1.1 | 92 | -7 | -46
COc1ccccc1NC(=O)COC(=O)C1CCN(/C=C/C(=O)C(F)(F)F)CC1 | 86 | 94 | 1.1 | 3 | 23 | 7
O=C(Nc1ccc2nn(-c3ccccc3)nc2c1)c1ccco1 | 94 | 132* | 2.3 | 81 | 9 | -34
O=C(/C=C/c1ccccc1Cl)Nc1cccc(S(=O)(=O)NC2=NCCCCC2)c1 | 99 | 108 | 0.91 | 44 | 5 | -8
Cc1ccc(-n2c(C)cc(C(=O)CSc3nncs3)c2C)cc1 | 82 | 129* | 5.4* | 139* | 28 | -31
COc1c(C)cccc1C(=O)Nc1ccc(CN2CCOCC2)cc1 | 103 | 130* | 1.7 | 118 | -2 | -32
COc1ccc(/C=C/C2=CCN(Cc3ccc(OC)cc3)CC2)cc1 | 134* | 93 | 1.2 | -13 | -37 | 6
O=c1cccc2n1Cc1cc3ccccc3nc1-2 | 94 | 135* | 3.1 | 67 | 4 | -38
COc1ccc(CN2C(=O)c3ccccc3C2C(=O)NC2CCCCCC2)c(OC)c1 (stereo not drawn) | 97 | 85 | 1.3 | 9 | 5 | 15
Cc1cccc(NC(=O)/C=C/c2cccs2)n1 | 79 | 149* | 5* | 170* | 30 | -54
Cc1cc2nc(-c3ccc(SCC(=O)Nc4ccc(S(=O)(=O)NC5CC5)cc4)nc3)[nH]c2cc1C | 92 | 147* | 5.9* | 132 | 12 | -52
COc1ccc2oc(=O)c(C(=O)Nc3cccc(C)c3)cc2c1 | 95 | 138* | 2.8 | 119 | 8 | -44
Cc1cc(/C=C(\C#N)C(=O)NCc2ccco2)c(C)[nH]1 | 96 | 109 | 1.4 | 13 | 6 | -8
CC(=O)Cn1cnc2sc(-c3ccccc3)cc2c1=O | 119 | 145* | 3.7* | 86 | -22 | -49
